Results from ChEMBL document CHEMBL2396601, “Synthesis and antiprotozoal activity of dicationic m-terphenyl and 1,3-dipyridylbenzene derivatives” (J Med Chem, 2013).
The source made the active and inactive calls. The rule behind the calls is not given here.

Key:
Mus musculus [1] = experiment: Toxicity in BALB/c mouse assessed as hyperactivity measured after first dose at 30 mg/kg, ip qd for 5 days; format: organism-based; design: dose 30 mg/kg, route intraperitoneal; settings: in vivo, 120 h
Summary of the method: (§1)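 Tolerability check before efficacy testing in uninfected BALB/c mice, groups of two, given 30 mg/kg ip daily for five days. Watched for overt toxicity signs such as tremors and hyperactivity after each dose. Mice showing adverse effects were euthanized.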

Leishmania amazonensis = experiment: Antiprotozoal activity against intracellular amastigote form of Leishmania amazonensis infected in CD1 mouse macrophages after 72 hrs by […]; format: functional, organism-based
[2] = Selectivity index, ratio of IC50 for rat L6 cells to IC50 for Trypanosoma cruzi Tulahuen C2C4; format: toxicity, cell-based; settings: read-out: Ratio IC50
Summary of the method: (§2)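 Selectivity index is IC50 against L6 rat myoblast cells divided by IC50 against the named parasite.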

L6 = experiment: Cytotoxicity against rat L6 cells after 72 hrs by Alamar Blue assay; format: cell-based; settings: L6, 72 h
Summary of the method: (§3)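 Uses T. b. rhodesiense STIB900, T. cruzi Tulahuen C2C4 LacZ intracellular amastigotes, or L6 rat myoblasts depending on line.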

Mus musculus [3] = experiment: Toxicity in BALB/c mouse assessed as tremors measured after second dose at 30 mg/kg, ip qd for 5 days; format: organism-based; design: dose 30 mg/kg, route intraperitoneal; settings: in vivo, 120 h; summary of the method: as §1
[4] = test system: Trypanosoma brucei rhodesiense; experiment: Antiprotozoal activity against Trypanosoma brucei rhodesiense STIB900 after 72 hrs by Alamar Blue assay; format: functional, organism-based; summary of the method: as §3
Plasmodium falciparum = experiment: Antiprotozoal activity against chloroquine-resistant Plasmodium falciparum K1 after 48 hrs by [3H]-hypoxanthine incorporation assay; format: functional, organism-based
[5] = Selectivity index, ratio of IC50 for rat L6 cells to IC50 for Plasmodium falciparum K1; format: toxicity, cell-based; settings: L6 cells, read-out: Ratio IC50; summary of the method: as §2
[6] = Selectivity index, ratio of IC50 for rat L6 cells to IC50 for Trypanosoma brucei rhodesiense STIB900; format: toxicity, cell-based; settings: L6 cells, read-out: Ratio IC50; summary of the method: as §2
Trypanosoma cruzi = experiment: Antiprotozoal activity against intracellular amastigote form of Trypanosoma cruzi Tulahuen C2C4 expressing LacZ infected in rat L6 cells after 48 hrs; format: functional, organism-based; settings: Tulahuen C2C4, L6, 48 h; summary of the method: as §3
[7] = Selectivity index, ratio of IC50 for rat L6 cells to IC50 for Leishmania amazonensis; format: toxicity, cell-based; settings: read-out: Ratio IC50; summary of the method: as §2
[8] = test system: Trypanosoma brucei rhodesiense; experiment: Antiprotozoal activity against Trypanosoma brucei rhodesiense STIB900 infected in NMRI mouse assessed as host mean survival days at 5 mg/kg, ip qd for 4 days; format: functional; settings: route intraperitoneal
Summary of the method: (§4)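 Acute-stage HAT mouse model infected with STIB900. Cure means survival to 60 days after infection with no parasitemia relapse. Mean survival days are counted from infection and use every mouse: relapsed mice, plus cured mice entered as >60 days.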

[9] = test system: Trypanosoma brucei rhodesiense; experiment: Antiprotozoal activity against Trypanosoma brucei rhodesiense STIB900 infected in NMRI mouse assessed as host mean survival days at 10 mg/kg, ip; format: functional; settings: route intraperitoneal; summary of the method: as §4
[10] = test system: Trypanosoma brucei rhodesiense; experiment: Antiprotozoal activity against Trypanosoma brucei rhodesiense STIB900 infected in NMRI mouse assessed as host mean survival days at 25 mg/kg, po qd for 4 days; format: functional; summary of the method: as §4
[11] = test system: Trypanosoma brucei rhodesiense; experiment: Antiprotozoal activity against Trypanosoma brucei rhodesiense STIB900 infected in NMRI mouse assessed as reduction of parasitemia relapse at 5 mg/kg, ip; format: functional, organism-based; design: dose 5 mg/kg
Summary of the method: (§5)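 Mouse model of acute (early) stage HAT with T. b. rhodesiense STIB900, groups of 4 mice. Amidines dosed intraperitoneally, 4 daily doses of 5 mg/kg or single doses; prodrugs dosed orally, 4 daily doses of 25 mg/kg. Cure means survival to 60 days after infection with no parasitemia relapse. Mean survival days counts all mice, with cured mice scored as >60 days.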

[12] = test system: Trypanosoma brucei rhodesiense; experiment: Antiprotozoal activity against Trypanosoma brucei rhodesiense STIB900 infected in NMRI mouse assessed as host mean survival days at 5 mg/kg, ip; format: functional; settings: route intraperitoneal; summary of the method: as §4
[13] = test system: Trypanosoma brucei rhodesiense; experiment: Antiprotozoal activity against Trypanosoma brucei rhodesiense STIB900 infected in NMRI mouse assessed as reduction of parasitemia relapse at 5 mg/kg, ip qd for 4 days; format: functional, organism-based; design: dose 5 mg/kg; summary of the method: as §5
[14] = test system: Trypanosoma brucei rhodesiense; experiment: Antiprotozoal activity against Trypanosoma brucei rhodesiense STIB900 infected in NMRI mouse assessed as reduction of parasitemia relapse at 25 mg/kg, po qd for 4 days; format: functional, organism-based; design: dose 25 mg/kg; summary of the method: as §5
[15] = test system: Trypanosoma brucei rhodesiense; experiment: Antiprotozoal activity against Trypanosoma brucei rhodesiense STIB900 infected in NMRI mouse assessed as reduction of parasitemia relapse at 10 mg/kg, ip; format: functional, organism-based; design: dose 10 mg/kg; summary of the method: as §5
[16] = Trypanosoma brucei, STIB900, 72 h

SMILES | IC50 (Leishmania amazonensis) | selectivity ratio [2] | IC50 (L6) | IC50 [4, 16] | IC50 (Plasmodium falciparum; Plasmodium falciparum, K1) | selectivity ratio [5] | selectivity ratio [6] | IC50 (Trypanosoma cruzi) | selectivity ratio [7] | MSD [10] | further results
Cl.Cl.Cl.N=C(Nc1cccc(-c2cc(Cl)cc(-c3cccc(NC(=N)c4ccccn4)c3)c2)c1)c1ccccn1 | 95 nM | 47 | 2500 nM | 19 nM | 6 nM | 450 | 133 | 53 nM | 26 | – | Activity (Mus musculus [1]): Toxic; Activity (Mus musculus [3]): Toxic
Cl.N=C(N)c1ccc(-c2cccc(-c3ccc(C(=N)N)cn3)c2)nc1 | – | – | – | – | – | > 3760 | > 8820 | – | – | – | MSD [8]: >60 days; IC50 [4]: 17 nM; IC50 (Plasmodium falciparum): 40 nM; MSD [9]: >60 days
CO/N=C(\N)c1ccc(-c2cccc(-c3ccc(/C(N)=N\OC)cn3)c2)nc1.Cl | – | > 1 | > 150000 nM | 26300 nM | 3560 nM | > 42 | > 6 | 117000 nM | – | >53.75 days | –
Cl.Cl.N=C(N)c1ccc(-c2cccc(-c3ccc(C(=N)N)nc3)c2)cn1 | – | < 1 | 22300 nM | 6 nM | 15 nM | 1480 | 3720 | 43400 nM | – | – | Activity [11]: Active; MSD [12]: >60 days; MSD [8]: >60 days; Activity [13]: Active
CC(C)Oc1ccc(NC(=N)c2ccccn2)cc1-c1cc(Cl)cc(-c2ccccc2)c1 | 1880 nM | 1 | 3770 nM | 12300 nM | 3080 nM | 1 | < 1 | 2980 nM | 2 | – | –
CN(C)CC(=O)O/N=C(\N)c1ccc(-c2cccc(-c3ccc(/C(N)=N\OC(=O)CN(C)C)cn3)c2)nc1 | – | < 1 | 62900 nM | 9840 nM | 486 nM | 129 | 6 | 72300 nM | – | >52 days | –
CO/N=C(\N)c1cccc(-c2cccc(-c3cccc(/C(N)=N\OC)c3)c2)c1.Cl.Cl | – | < 1 | 20300 nM | 11300 nM | 9310 nM | 2 | 2 | 24100 nM | – | 17.25 days | Activity [14]: inactive
N=C(Nc1ccc(-c2cccc(-c3cccc(NC(=N)c4ccccc4)c3)c2)cc1)c1ccccc1 | 907 nM | 1 | 2520 nM | 635 nM | 38 nM | 66 | 4 | 2140 nM | 3 | – | –
C[C@@H]1[C@H](O)[C@@H](C)/C=C/C=C/C=C/C=C/C=C/C=C/C=C/[C@H](O[C@@H]2O[C@H](C)[C@@H](O)[C@H](N)[C@@H]2O)C[C@@H]2O[C@](O)(C[C@@H](O)C[C@@H](O)[C@H](O)CC[C@@H](O)C[C@@H](O)CC(=O)O[C@H]1C)C[C@H](O)[C@H]2C(=O)O [AMPHOTERICIN B] | 124 nM | – | – | – | – | – | – | – | – | – | –
N=C(Nc1cccc(-c2cc(Cl)cc(-c3cccc(NC(=N)c4ccccc4)c3)c2)c1)c1ccccc1 | 2430 nM | 2 | 4100 nM | 533 nM | 71 nM | 58 | 8 | 2090 nM | 2 | – | –
Cl.Cl.N/C(=N/O)c1ccc(-c2cccc(-c3ccc(/C(N)=N\O)cc3)c2)cc1 | – | – | > 150000 nM | 10900 nM | > 10000 nM | – | > 14 | > 150000 nM | – | >51.25 days | –
Cl.Cl.N/C(=N\O)c1cccc(-c2cccc(-c3cccc(/C(N)=N\O)c3)c2)c1 | – | < 1 | 5600 nM | 2550 nM | 8230 nM | < 1 | 2 | 11200 nM | – | 7.25 days | Activity [14]: inactive
Cl.Cl.N=C(N)c1ccc(-c2cccc(-c3ccc(C(=N)N)cc3)c2)cc1 | – | < 1 | 31200 nM | 4 nM | 24 nM | 1280 | 8490 | 71600 nM | – | – | MSD [8]: >60 days; Activity [13]: Active; Activity [15]: Active; MSD [9]: >60 days
CO/N=C(/N)c1ccc(-c2cccc(-c3ccc(/C(N)=N\OC)cc3)c2)cc1.Cl.Cl | – | < 1 | 19200 nM | 4440 nM | > 10000 nM | < 2 | 4 | 92600 nM | – | >34.25 days | –
N=C(N)c1ccc(-c2cccc(-c3ccc(C(=N)N)cn3)c2)nc1 | – | – | – | – | – | – | – | – | – | – | Activity [13]: Active; Activity [15]: Active
Cl.Cl.N=C(Nc1ccc(-c2cccc(-c3cccc(NC(=N)c4ccccn4)c3)c2)cc1)c1ccccn1 | 123 nM | 7 | 2720 nM | 1940 nM | 208 nM | 13 | 1 | 388 nM | 22 | – | Activity (Mus musculus [1]): Toxic; Activity (Mus musculus [3]): Toxic
CC(C)Oc1cc(NC(=N)c2ccccn2)ccc1-c1cc(Cl)cc(-c2ccccc2)c1 | 933 nM | 2 | 9690 nM | 32400 nM | > 10000 nM | < 1 | < 1 | 4180 nM | 10 | – | –
N=C(Nc1ccc(-c2cc(Cl)cc(-c3cccc(NC(=N)c4ccccc4)c3)c2)cc1)c1ccccc1 | 1020 nM | 1 | 2270 nM | 178 nM | 39 nM | 58 | 13 | 2040 nM | 2 | – | –
